Measurements: ChEMBL document CHEMBL3232894, “Discovery of AMG 925, a FLT3 and CDK4 dual kinase inhibitor with preferential affinity for the activated state of FLT3” (J Med Chem, 2014)
Active and inactive are the calls of the source. The rule behind the calls is not given here.

Columns and labels:
[1] = biological target: Cyclin-dependent kinase 4/cyclin D1 (Homo sapiens, UniProt P11802); assay: Inhibition of CDK4/cyclin D1 (unknown origin) using Rb as substrate after 60 mins by scintillation counting analysis in presence of [r-33P]ATP; format: protein-complex assay
[2] = biological target: Cyclin-dependent kinase 1/cyclin B1 (Homo sapiens, UniProt P06493); assay: Inhibition of CDK1/cyclin B (unknown origin) using histone H1 as substrate after 60 mins by scintillation counting analysis in presence of [r-33P]ATP; format: protein-complex assay
MOLM-13 [3] = assay: Antiproliferative activity against human MOLM13 cells harboring FLT3 ITD mutant assessed as incorporation of [3H]thymidine into DNA after 72 hrs by beta-plate counting analysis; format: functional, cell-based
[4] = Antiproliferative activity against Rb-negative human MDA-MB-436 cells assessed as incorporation of [3H]thymidine into DNA after 72 hrs by beta-plate counting analysis; format: functional
[5] = Oral bioavailability in rat; format: ADME, organism-based; conditions: in vivo
In short: (§1)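 Intravenous and oral (gavage, solution) PK in rat, dog and cynomolgus monkey. The rat vehicle for both routes was water/acetate/tween at pH 4, 96/3/1 (v/v/v). Dog and monkey iv doses used 40% PG aqueous solution at pH 2, and their oral doses used 20% captisol aqueous solution.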

[6] = biological target: Receptor-type tyrosine-protein kinase FLT3 (Homo sapiens, UniProt P36888, ITD); assay: Binding affinity to FLT3 ITD mutant (unknown origin)
[7] = biological target: Receptor-type tyrosine-protein kinase FLT3 (Homo sapiens, UniProt P36888, D835Y); assay: Binding affinity to FLT3 D835Y mutant (unknown origin)
[8] = biological target: Receptor-type tyrosine-protein kinase FLT3 (Homo sapiens, UniProt P36888, K663Q); assay: Binding affinity to FLT3 K663Q mutant (unknown origin)
[9] = biological target: Receptor-type tyrosine-protein kinase FLT3 (Homo sapiens, UniProt P36888, N841I); assay: Binding affinity to FLT3 N841I mutant (unknown origin)
U-937 [10] = assay: Antiproliferative activity against human U937 cells assessed as incorporation of [3H]thymidine into DNA after 72 hrs by beta-plate counting analysis
U-937 [11] = assay: Induction of apoptosis in human U937 cells harboring wild type FLT3 at 1 uM after 48 hrs by Annexin V/Sytox Green staining based flow cytometry; format: functional
In short: (§2)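 MOLM13, sorafenib-resistant MOLM13 and U937 cells were each exposed to compound at 1 μM for 48 h. Cells were then stained with Annexin V/Sytox Green and analysed by flow cytometry. Readout is apoptotic cells as a percentage of all cells analysed.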

MOLM-13 [12] = assay: Induction of apoptosis in sorafenib-resistant human MOLM13 cells harboring FLT3 ITD+D835Y mutant at 1 uM after 48 hrs by Annexin V/Sytox Green staining based flow cytometry; format: functional; in short: as §2
MOLM-13 [13] = assay: Antiproliferative activity against human MOLM13 cells harboring FLT3 ITD mutant assessed as incorporation of [3H]thymidine into DNA after […] by beta-plate counting analysis; format: functional, cell-based
[14] = Clearance in iv dosed dog; format: ADME, organism-based, Canis lupus familiaris; conditions: in vivo; in short: as §1
[15] = Elimination half-life in iv dosed dog; format: ADME, organism-based, Canis lupus familiaris; conditions: in vivo, read-out: beta t1/2 (converted); in short: as §1
[16] = Oral bioavailability in dog; format: ADME, organism-based, Canis lupus familiaris; conditions: in vivo; in short: as §1
[17] = Clearance in iv dosed cynomolgus monkey; format: ADME, organism-based, Macaca fascicularis; conditions: in vivo; in short: as §1
[18] = Volume of distribution at steady state in iv dosed cynomolgus monkey; format: ADME, organism-based, Macaca fascicularis; conditions: in vivo, read-out: Vdss; in short: as §1
[19] = Elimination half-life in iv dosed cynomolgus monkey; format: ADME, organism-based, Macaca fascicularis; conditions: in vivo, read-out: beta t1/2 (converted); in short: as §1
[20] = Oral bioavailability in cynomolgus monkey; format: ADME, organism-based, Macaca fascicularis; conditions: in vivo; in short: as §1
MOLM-13 [21] = assay: Antitumor activity against human MOLM13 cells xenografted in po dosed CrTac:NCR-Foxn1nu (NCR) nude mouse assessed as tumor growth inhibition administered qd for 8 days; format: functional
In short: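 Oral dosing once daily, day 5 to day 13, in NCR nude mice bearing established subcutaneous human MOLM13 AML xenografts, at 25, 50, 75 and 150 mg/kg against a vehicle group. Tumor growth inhibition read on day 14. AUC comes from terminal PK on plasma collected after the final dose.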

Tumour [22] = assay: Decrease in Rb phosphorylation at Ser780 in tumor of CrTac:NCR-Foxn1nu (NCR) nude mouse xenografted with human MOLM13 cells at 50 to 150 mg/kg, po after 3 to 24 hrs; format: functional, organism-based; conditions: Neoplasm, MOLM-13
In short: (§3)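 MOLM13 tumor-bearing mice received a single oral dose of 50, 75 or 150 mg/kg. Tumors were harvested at 3, 6 and 24 h, and lysates were assayed for pSTAT5 and pRb. Unbound plasma levels were measured at the same time points. Results are mean ± SEM, n = 3 per group and n = 6 for vehicle.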

Tumour [23] = assay: Decrease in STAT5 phosphorylation at Tyr694 in tumor of CrTac:NCR-Foxn1nu (NCR) nude mouse xenografted with human MOLM13 cells at 50 to 150 mg/kg, po after 3 to 24 hrs; format: functional, organism-based; conditions: Neoplasm, MOLM-13; in short: as §3
MOLM-13 [24] = assay: cells; conditions: Homo sapiens
[25] = biological target: Cyclin-dependent kinase 4 (Homo sapiens, UniProt P11802); assay: Inhibition of CDK4 in human COLO205 cells assessed as inhibition of Rb phosphorylation at Ser780 after 24 hrs
COLO 205 = assay: Antiproliferative activity against Rb-positive human COLO205 cells assessed as incorporation of [14C]thymidine into DNA after 72 hrs by beta-plate counting analysis

Cyclin-dependent kinase 4, sequence (P11802 whole entry): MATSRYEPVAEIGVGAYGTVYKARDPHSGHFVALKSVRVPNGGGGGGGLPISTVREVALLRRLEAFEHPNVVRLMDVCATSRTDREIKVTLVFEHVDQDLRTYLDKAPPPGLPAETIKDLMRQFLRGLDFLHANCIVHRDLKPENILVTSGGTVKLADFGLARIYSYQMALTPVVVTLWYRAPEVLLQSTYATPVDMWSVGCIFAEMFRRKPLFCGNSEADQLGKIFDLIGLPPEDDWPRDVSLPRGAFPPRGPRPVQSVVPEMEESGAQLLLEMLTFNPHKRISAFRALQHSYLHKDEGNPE
Cyclin-dependent kinase 4/cyclin D1, sequence (P11802 whole entry): as above
Cyclin-dependent kinase 4/cyclin D1, sequence (P24385 whole entry, further chain): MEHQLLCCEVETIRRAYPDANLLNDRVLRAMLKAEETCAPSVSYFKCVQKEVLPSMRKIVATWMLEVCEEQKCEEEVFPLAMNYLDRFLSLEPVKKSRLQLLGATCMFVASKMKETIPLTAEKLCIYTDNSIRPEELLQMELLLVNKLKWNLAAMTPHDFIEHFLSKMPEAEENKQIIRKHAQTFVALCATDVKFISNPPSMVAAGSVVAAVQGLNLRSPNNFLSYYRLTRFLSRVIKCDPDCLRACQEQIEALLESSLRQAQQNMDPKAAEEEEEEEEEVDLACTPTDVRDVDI
Cyclin-dependent kinase 1/cyclin B1, sequence (P06493 whole entry): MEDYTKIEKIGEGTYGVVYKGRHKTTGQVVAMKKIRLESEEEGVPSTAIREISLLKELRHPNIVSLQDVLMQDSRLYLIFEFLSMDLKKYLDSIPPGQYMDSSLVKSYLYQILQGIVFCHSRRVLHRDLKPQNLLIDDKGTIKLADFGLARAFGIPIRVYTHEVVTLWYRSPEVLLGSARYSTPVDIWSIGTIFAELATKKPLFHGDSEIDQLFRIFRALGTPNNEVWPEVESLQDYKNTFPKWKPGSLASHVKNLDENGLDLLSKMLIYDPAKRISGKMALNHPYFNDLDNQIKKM
Cyclin-dependent kinase 1/cyclin B1, sequence (P14635 whole entry, further chain): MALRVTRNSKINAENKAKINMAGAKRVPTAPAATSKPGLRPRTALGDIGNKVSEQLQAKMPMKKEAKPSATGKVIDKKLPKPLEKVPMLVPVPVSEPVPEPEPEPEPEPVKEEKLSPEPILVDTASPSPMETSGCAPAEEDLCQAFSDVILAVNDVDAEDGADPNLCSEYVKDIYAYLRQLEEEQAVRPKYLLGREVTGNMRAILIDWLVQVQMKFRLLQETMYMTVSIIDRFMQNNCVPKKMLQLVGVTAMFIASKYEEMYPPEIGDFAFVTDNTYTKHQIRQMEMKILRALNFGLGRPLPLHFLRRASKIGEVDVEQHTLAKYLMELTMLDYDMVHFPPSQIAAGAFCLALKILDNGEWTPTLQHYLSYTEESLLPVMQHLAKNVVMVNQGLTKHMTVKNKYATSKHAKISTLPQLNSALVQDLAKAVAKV

## C[C@H]1CC[C@H](n2c3cnccc3c3cnc(Nc4ccc5c(n4)CCN(C(=O)CO)C5)nc32)CC1
[1]
  IC50: 3 nM
[2]
  IC50: 2220 nM
MOLM-13 [3]
  IC50: 19 nM
[4]
  IC50: 3830 nM
[5]
  bioavailability: 75%
[6]
  Kd: 4 nM
[7]
  Kd: 1 nM
[8]
  Kd: 4 nM
[9]
  Kd: 4 nM
U-937 [10]
  IC50: 52 nM
U-937 [11]
  Activity: 23.68%
MOLM-13 [12]
  Activity: 70.86%
MOLM-13 [13]
  IC50: 28 nM
[14]
  clearance: 23.5 mL/min/kg
[15]
  half-life: 4.1 h
[16]
  bioavailability: 100%
[17]
  clearance: 23.7 mL/min/kg
[18]
  Vd: 3.2 L/kg
[19]
  half-life: 6.6 h
[20]
  bioavailability: 44%
MOLM-13 [21]
  TGI: Dose-dependent effect
MOLM-13 [21]; MOLM-13, po, 192 h
  ED50: 22 mg/kg
Tumour [22]
  inhibition: Active
Tumour [23]
  inhibition: Active
MOLM-13 [24]
  IC50: 23 nM
[25]
  IC50: 23 nM
COLO 205
  IC50: 55 nM
